Rin1 Abl inh: human Rin1-Abl interaction inhibition | 0.4% of 360,000 active | TR-FRET Rin1/Abl binding, biochemical | P00519+Q13671 | inhibition, % at 7.35 µM; in the data active = inhibition above about 5%, passing the limit was not always enough
ERAP1 inh: inhibitors of human ERAP1 aminopeptidase | inhibition, % at 10.7 µM | recombinant ERAP1, Leu-AMC fluorescence, 60 min | 0.15% of 340,000 active | AID 652197 | Q9NZ08;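 active = mean replicate inhibition of at least 30%, or all replicates individually reaching that 30% level; inactive = mean below 30% and not every replicate reaching it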;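 also: 0% = neutral control wells and 100% = L-leucinethiol positive control wells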
Target sequence (Q9NZ08 whole entry, looked up): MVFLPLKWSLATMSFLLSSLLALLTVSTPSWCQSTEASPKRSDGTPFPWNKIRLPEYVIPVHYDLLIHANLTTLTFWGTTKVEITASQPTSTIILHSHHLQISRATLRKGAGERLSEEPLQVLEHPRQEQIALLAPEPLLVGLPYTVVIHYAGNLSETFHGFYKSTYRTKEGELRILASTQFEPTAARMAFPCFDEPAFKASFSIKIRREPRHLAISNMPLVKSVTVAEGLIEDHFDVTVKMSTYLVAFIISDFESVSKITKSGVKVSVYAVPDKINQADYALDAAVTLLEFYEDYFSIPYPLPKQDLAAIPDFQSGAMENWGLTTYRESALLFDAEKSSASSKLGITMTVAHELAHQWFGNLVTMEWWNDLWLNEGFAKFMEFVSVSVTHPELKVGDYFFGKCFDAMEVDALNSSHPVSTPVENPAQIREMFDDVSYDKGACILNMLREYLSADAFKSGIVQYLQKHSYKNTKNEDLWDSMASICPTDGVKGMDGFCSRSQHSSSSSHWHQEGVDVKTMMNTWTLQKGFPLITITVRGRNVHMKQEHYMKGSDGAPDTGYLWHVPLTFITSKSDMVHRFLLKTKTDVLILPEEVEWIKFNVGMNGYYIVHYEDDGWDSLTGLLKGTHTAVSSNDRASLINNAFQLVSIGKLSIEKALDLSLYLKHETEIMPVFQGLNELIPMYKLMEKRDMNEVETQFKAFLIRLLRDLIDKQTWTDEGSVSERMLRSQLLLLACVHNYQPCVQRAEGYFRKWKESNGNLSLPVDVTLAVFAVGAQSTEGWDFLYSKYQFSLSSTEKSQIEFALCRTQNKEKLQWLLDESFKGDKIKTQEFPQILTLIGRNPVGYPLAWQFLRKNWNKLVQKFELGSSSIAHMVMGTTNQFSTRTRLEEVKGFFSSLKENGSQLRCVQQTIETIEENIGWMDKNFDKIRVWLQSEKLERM
ERp5 block: inhibitors of human ERp5. Q15084. inhibition, % at 9.99 µM. ERp5 insulin aggregation, absorbance 650 nm, 90 min. 0.05% of 350,000 active;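 active = mean replicate inhibition above about 25%, with every replicate also reaching it, limit read from the data, passing the limit was not always enough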
CAL PDZ FP-1: human CAL PDZ-peptide interaction inhibition; purified CAL PDZ, TMR-peptide fluorescence polarization, 1 h; inhibition, % at 20 µM; 0.02% of 330,000 active; AID 504414;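 active = highest replicate inhibition of at least 40%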;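 also: plate controls were DMSO neutral control wells for no effect and unlabeled competitor peptide control wells for full effect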
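Material: tagged CAL PDZ protein CerCALP, purified; buffer or medium: sodium phosphate/NaCl buffer pH 7.4 with TCEP, IgG, Thesit; also added: fluorescent TMR peptide probe; schedule: 1 h incubation at room temperature before polarization reading; technique: fluorescence polarization from S- and P-plane intensities, G-factor corrected; control set: unlabelled peptide and DMSO controls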
CAL PDZ FP-2: blocks peptide binding to the human CAL PDZ domain; purified CAL PDZ, TMR-peptide fluorescence polarization, 1 h; AID 602252; Q9HD26; 0.92% of 300,000 active; inhibition, % at 24.9 µM;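 active = mean inhibition of at least 30% with at least half of replicates also reaching 30%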;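 also: 0% = DMSO neutral control and 100% = excess unlabeled competitor peptide PRC23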
PDI inh: inhibitors of human protein disulfide isomerase; P07237; PDI insulin aggregation turbidity, A650, 90 min; inhibition, % at 10 µM; 0.052% of 350,000 active;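 active = mean inhibition across replicates of 30% or more, whatever share of single replicates reach that level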
An asterisk follows results filed as active; . = no result given. Shown are actives, neighbours in structure and some others; about 1.1% of the full set was active somewhere.

SMILES	Rin1 Abl inh	ERAP1 inh	ERp5 block	CAL PDZ FP-1	CAL PDZ FP-2	PDI inh
CCC(=O)c1ccc(N2CCCCC2)c(F)c1	3	.	.	-2	161*	18
Cc1ccc(NC(=O)CNC(=O)C2CCCCC2)nc1	0	-4	5	-2	-1	4
O=C(CN1CCOCC1)Nc1ccc(Cl)c(Cl)c1	3	-1	-3	.	4	-1
Cc1ccc(S(=O)(=O)N(C)C)cc1NC(=O)COC(=O)C1(c2ccccc2)CC1	-1	-2	28*	-3	-3	-3
C[C@@H]1CCCCO[C@H](CN(C)Cc2ccc3c(c2)OCO3)[C@H](C)CN([C@@H](C)CO)C(=O)c2cc(NC(=O)c3ccncc3)ccc2O1	.	-2	0	.	.	.
O=C(C1CC1)N1CC(=O)N2[C@H](CO)[C@H](c3ccc(C#CC4CCCC4)cc3)[C@@H]2C1	.	-2	-2	.	.	.
Cc1cccc(-n2c(-c3ccccc3)c[nH]c2=S)c1C	6	0	2	-2	-1	-15
CC1(C)CC(=O)C2=C(C1)OC1=C(C(=O)CC(C)(C)C1)C2c1ccc(O)cc1O	1	.	.	.	-5	77*
Cc1cc(C(=O)CSc2nnnn2-c2ccccc2)c(C)n1CCc1ccccc1	2	.	.	0	-4	-11
Cc1noc(C)c1NC(=O)N(C)C[C@H]1OCCCC[C@H](C)Oc2ccc(NS(=O)(=O)c3c(C)noc3C)cc2C(=O)N([C@@H](C)CO)C[C@H]1C	.	1	3	.	.	.
CCn1ncc(CN2CCC(Oc3ccc(C(=O)N4CCCC4)cc3)CC2)c1C	1	4	2	0	.	-5
O=C(c1cccc(C(F)(F)F)c1)C1CCCN(C(=O)CCn2cnnn2)C1 (centres undefined)	1	.	4	-5	52*	1
COc1ccc2c3c([nH]c2c1)[C@@H](CO)N(C(=O)C1CCCC1)CC31CN(C(=O)NC(C)C)C1	.	0	-3	.	.	.
O=C(Nc1ccccc1N1CCOCC1)c1ccc(Cl)c(S(=O)(=O)NCc2ccco2)c1	-2	-1	-1	1	91*	10
Cc1nc2ccccc2n1Cc1ccc(Br)cc1	2	-1	2	-1	.	-9
CCCCCCCCn1ccc(=N)cc1	2	-1	4	1	.	5
O=C(NNC(=O)C1CCCCC1)c1ccc(Br)cc1	2	3	-2	-1	3	3
COCCN(C(=O)CSc1nc2ccccc2s1)c1c(N)n(Cc2ccccc2)c(=O)[nH]c1=O	4	0	-4	-1	99*	3
N/N=C(/Cc1nc2ccccc2[nH]1)c1ccc([N+](=O)[O-])cc1	3	4	4	0	73*	3
Cc1ccc(NC(=O)CN2C(=O)S/C(=C\c3ccccn3)C2=O)cc1	-1	1	2	-1	85*	1
O=C(CSc1ccccn1)Nc1cccc2ccccc12	4	88*	3	18	-5	3
O=C(O)C1Nc2c(O)cc(Cl)c([N+](=O)[O-])c2C2C=CCC12 (centres undefined)	14*	24	11	0	4	20
CCC(=O)c1ccc(N2CCOCC2)c(F)c1	-2	.	.	-2	2	-1
Cn1cnc(S(=O)(=O)N2C[C@H](O)COC[C@@H]3O[C@@H](CC(=O)NC4CCCC4)CC[C@H]32)c1	.	1	2	.	.	.
O=S(=O)(O)c1cc(O)c2c(O)c(N=Nc3cc(Cl)ccc3O)c(S(=O)(=O)O)cc2c1	11*	.	.	2	1	-2
SMILES	Rin1 Abl inh	ERAP1 inh	ERp5 block	CAL PDZ FP-1	CAL PDZ FP-2	PDI inh
COc1ccccc1N(CC(=O)Nc1cc(S(=O)(=O)N(C)C)ccc1C)S(=O)(=O)c1cccs1	3	1	4	7	68*	-5
CCCN(CC(=O)Nc1cc(Cl)ccc1Cl)C(=O)c1ccccn1	3	1	2	-6	6	7
C=CCn1c(SCC(=O)NC2CCCCC2)nnc1-c1ccccn1	2	0	4	0	122*	-4
C[C@@H]1CN([C@H](C)CO)C(=O)c2cccc(NC(=O)Nc3ccc(F)cc3)c2O[C@H]1CN(C)C(=O)NC1CCCCC1	.	0	-1	.	.	.
O=C(C[C@H]1C[C@H]2c3cc(NC(=O)NC4CCCCC4)ccc3O[C@H]2[C@H](CO)O1)NCC1CC1	.	0	0	.	.	.
Cc1ccccc1Nc1nc(N)nc(CN2C(=O)NC3(CCCCC3C)C2=O)n1 (centres undefined)	2	.	.	-1	50*	-3
COc1ccc(C(=O)N2CCCC(CCC(=O)NCc3ccc(F)c(F)c3)C2)o1 (centres undefined)	-1	3	1	0	51*	5
Cc1ccc2c(c1)c1ncnc(N3CCOCC3)c1n2C	-5	.	.	-1	42*	7
O=C(COc1ccc(-n2cnnn2)cc1)NC1CCCCC1	-2	.	.	-1	1	3
COc1cccc(C2c3[nH]c4ccccc4c3C[C@H]3C(=O)N(C4CCN(Cc5ccccc5)CC4)CC(=O)N23)c1 (some centres undefined)	2	5	2	0	1	-6
O=C(NNC(=O)c1ccc(Cl)c(Cl)c1)c1cccnc1	1	11	-9	92*	-2	7
Cc1c(N/C(=N/S(=O)(=O)c2ccc(F)cc2)c2ccccc2)c(=O)n(-c2ccccc2)n1C	4	-3	0	-1	-3	-5
CC(C)OC(=O)/C(C#N)=C/c1ccc(-c2ccc(SC(F)F)cc2)o1	-6	.	.	-1	3	-5
Cc1ccc(C)c(N(CC(=O)N2CCCC2)S(C)(=O)=O)c1	0	-7	4	4	77*	2
Cc1ccc(S(=O)(=O)N(C)C)cc1NC(=S)N1CCc2ccccc21	-1	-2	2	-2	49*	-2
Cc1cc(C)n2nc(C(=O)OCC(=O)N(C)C3CCS(=O)(=O)C3)nc2n1 (centres undefined)	2	0	-1	0	.	0
CCOC(=O)c1c(NC(=O)COC(=O)CCNS(=O)(=O)c2ccccc2)sc(C(=O)NC)c1C	-2	38*	-24	-4	.	3
CCCCn1c(O)c(N=Nc2ccccc2O)c2ccccc21	2	-3	-3	0	37*	6
CC(C)(C)c1ccc(CCC2OCC(C[N+]3(C)CCOCC3)O2)cc1 (centres undefined)	-1	104*	-3	1	-2	-2
O=C(CSc1ncccc1C(=O)O)NC1CCCCCCC1	-4	2	-8	-1	60*	-2
CN(C)CCCNC(=O)C[C@H]1CC[C@H]2[C@H](COc3ccc(NC(=O)NC4CCCC4)cc3C(=O)N2C)O1	.	0	-2	.	.	.
